Results from different studies.

Compound	test system	setting	Tmax
CC(=O)O[C@@]12CO[C@@H]1C[C@H](O)[C@@]1(C)C(=O)[C@H](O)C3=C(C)[C@@H](OC(=O)[C@H](O)[C@@H](NC(=O)OC(C)(C)C)c4ccccc4)C[C@@](O)([C@@H](OC(=O)c4ccccc4)[C@H]21)C3(C)C	male Kunming mouse, liver	oral, 20 mg/kg	30 min
C=CS(=O)(=O)c1ccc(Nc2nc(OCC3CCCCC3)c3nc[nH]c3n2)cc1	male BALB/c mouse, plasma	intraperitoneal, 20 mg/kg, single dose	4.8 min
COc1cc2c(NC3CCN(CCCC(=O)NCCCCCCCCCCCC(=O)N[C@H](C(=O)N4C[C@H](O)C[C@H]4C(=O)NCc4ccc(-c5scnc5C)cc4)C(C)(C)C)CC3)nc(N3CCC(F)(F)CC3)nc2cc1OCCCN1CCCC1	male C57BL/6 mouse, plasma	intraperitoneal, 50 mg/kg, single dose	30 min
CC(C(=O)Nc1c(F)cccc1F)N1CCN(c2ccccc2)CC1 (centres unmarked)	female C57BL/6 mouse, brain	intraperitoneal, 10 mg/kg	15 min
C[C@@H](NCCCc1cccc(C(F)(F)F)c1)c1cccc2ccccc12	male CD-1 mouse, plasma	subcutaneous, 3 mg/kg, single dose	15 min
Cc1cc2sc(N)nc2c2cccnc12	female BALB/c mouse, plasma	intraperitoneal, 30 mg/kg, single dose	15 min
Nc1ncn([C@H]2C[C@H](O)[C@@H](CO)O2)c(=O)n1	female C57BL/6 mouse, plasma	oral, 0.4 mg/kg	4.98 min
Cc1c(C(=O)O)ccc2c3n(nc12)[C@@H]1[C@H](C3)N(CC2CC2)[C@@]2(C(=O)Nc3cc(Cl)ccc32)[C@H]1c1cccc(Cl)c1F	female mouse, plasma	oral, 5 mg/kg	282 min
C[C@@H](N[C@H]1CCN(c2ccc(CC(=O)O)cc2)C1)c1cccc2ccccc12	male CD-1 mouse, plasma	subcutaneous, 3 mg/kg, single dose	60 min
CCN1CCN(Cc2ccc(NC(=O)c3ccc(C)c(NC(=O)c4cncc(-c5cccs5)c4)c3)cc2C(F)(F)F)CC1	mouse, plasma	intraperitoneal, 20 mg/kg, single dose	30 min
CCOc1ccc(N(C)S(=O)(=O)c2cc(Cl)sc2C(=O)Nc2cc(Cl)cc(C(=O)O)c2)cc1OC	male C57BL/6 mouse, plasma	intraperitoneal, 10 mg/kg	15 min
